# Sampled rows, rich in hits. Any-hit rate of the full collection: about 0.77%.
# mIAP inh: mouse IAP inhibition. inhibition, % at 10 µM. purified mouse IAP, CDP-Star luminescence, 30 min. actives 0.2% (n = 330,000). AID 2806;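 active = inhibition of at least 40% at 10 µM in the primary screen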;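 note: plate controls were DMSO with enzyme for no effect and no enzyme wells for full effect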
# hIAP block: blocks human intestinal alkaline phosphatase | actives 0.12% (n = 330,000) | purified IAP, CDP-Star luminescence, 30 min | P09923 | inhibition, % at 10 µM | AID 2544;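 active = inhibition reaching a set limit with compound at 10 µM in the primary screen, cut at about 35% in these data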;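 note: plate controls were DMSO wells with enzyme for no effect and no-enzyme buffer wells for full effect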
# Target sequence (P09923 whole entry, looked up): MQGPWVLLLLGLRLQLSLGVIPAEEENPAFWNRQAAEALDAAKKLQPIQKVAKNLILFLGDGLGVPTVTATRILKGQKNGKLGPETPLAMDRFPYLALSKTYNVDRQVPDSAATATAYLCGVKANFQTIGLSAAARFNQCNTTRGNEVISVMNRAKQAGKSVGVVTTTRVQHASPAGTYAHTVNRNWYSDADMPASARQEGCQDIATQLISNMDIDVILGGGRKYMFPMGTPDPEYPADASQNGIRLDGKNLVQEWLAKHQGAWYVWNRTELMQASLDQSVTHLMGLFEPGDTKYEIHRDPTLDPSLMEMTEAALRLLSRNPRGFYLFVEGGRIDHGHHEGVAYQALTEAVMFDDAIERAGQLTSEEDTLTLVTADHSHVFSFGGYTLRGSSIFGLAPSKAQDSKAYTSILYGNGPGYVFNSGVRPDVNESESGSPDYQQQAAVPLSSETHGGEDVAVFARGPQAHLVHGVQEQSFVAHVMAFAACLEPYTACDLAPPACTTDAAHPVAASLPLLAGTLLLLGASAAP
# bIAP act: intestinal alkaline phosphatase (bovine) activation; purified bovine IAP, CDP-star luminescence, 30 min; hits give high values; fold of DMSO-control signal, blank-subtracted; activation factor at 20 µM; actives 0.17% (n = 200,000); AID 1016;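 active = activation factor of 2 or more at 20 µM, a signal rise over negative controls twice the positive control's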
# bIAP inh: blocks bovine intestinal alkaline phosphatase activity; AID 1019; purified bovine IAP, CDP-star luminescence, 30 min; inhibition, % at 20 µM; 190,000 tested, under 10 active;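 active = over 50% inhibition of intestinal alkaline phosphatase at 20 µM in the single-dose screen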
#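 Assay system – bovine IAP enzyme · Quantity – bovine IAP at 1/65,000,000 final dilution · Detection – CDP-star luminescence signal · Times – 30 min reaction at room temperature · Also added – CDP-star substrate at 30 µM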
# hIAP act: human IAP activation | AID 2524 | actives 0.16% (n = 330,000) | activation factor at 10 µM | P09923 | purified human IAP, CDP-Star luminescence, 30 min; hits give high values; 1 = vehicle-only enzyme, 0 = enzyme-free background;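 active = activation factor of the enzyme at least 2-fold when tested at 20 µM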
# mIAP act: increases mouse intestinal alkaline phosphatase activity; muIAP, CDP-Star luminescence, 30 min; hits give high values; 1 = vehicle-only enzyme signal, 0 = enzyme-free wells; activation factor at 10 µM; actives 0.24% (n = 330,000);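 active = activation factor of at least 2 at 20 µM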
#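 Assay system: mouse IAP enzyme; Reagent: CDP-Star chemiluminescent phosphatase substrate; Compound: DMSO-dissolved test compounds; Incubation: 30 min, room temperature; Technique: luminescence from enzymatic CDP-Star hydrolysis; Controls: DMSO-only wells and no-enzyme negative control.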
# mIAP inh conf: mouse IAP inhibition confirmation | AID 434971 | shares compounds with mIAP inh | purified mouse IAP, CDP-Star luminescence, 30 min | actives 4.7% (n = 11,000) | inhibition, % at 10 µM;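 active = inhibition of at least 40% at 10 µM in either of the two replicates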;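 note: plate controls were DMSO wells with enzyme for no effect and buffer wells lacking enzyme for full effect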
# The depositor's hits bear a star; i = inactive; . = no result shown.
SMILES,mIAP inh,hIAP block,bIAP act,bIAP inh,hIAP act,mIAP act,mIAP inh conf
O=C(NC(=S)Nc1ccccc1N1CCCC1)c1ccccc1Br,34,-13,.,.,1.1,0.67,.
O=C(Nc1ccc(Cl)cc1)NC1CCCCC1Cc1ccco1 (stereo not drawn),i,-20,1.6,-56,1.2,7.8*,-111
Cc1cc(NC(=O)COc2ccc3ccccc3c2Br)no1,-3,-8,.,.,1.1,1,.
CCOC(=O)c1cccnc1SCc1cc(=O)n2ccccc2n1,-4,2,0.8,16,0.98,1,.
CN(CC(=O)Nc1cccc(Cl)c1)S(=O)(=O)c1ccc2[nH]c(=O)oc2c1,58*,13,.,.,0.87,0.42,74*
Cc1cc(O)c(N=Cc2cc3c(cc2[N+](=O)[O-])OCO3)cc1C,51*,-34,.,.,1.3,0.49,60*
Cc1nc2cc(-c3ccsc3-n3c(C)ccc3C)[nH]n2c(=O)c1Cl,63*,9,0.9,8,0.91,0.37,78*
CC(/C=N/NC(=O)Cn1cnc2ccccc21)=C\c1ccccc1,8,-6,0.9,12,1.1,0.92,.
O=C(NCc1cc([N+](=O)[O-])ccc1O)c1cccnc1Sc1ccccc1Cl,4,-2,.,.,1,0.96,.
Nc1nnc(CC(=O)N/N=C/c2cc([N+](=O)[O-])cc(Br)c2O)s1,48*,-9,1.2,-19,1.1,0.53,46*
O=C(NC(=S)N1CCCCC1)C12CC3CC(CC(C3)C1)C2,2,-14,0.7,26,1.1,0.98,.
COc1ccccc1C(CC(=O)Nc1ccc(Cl)cc1)c1ccc(OC(C)C)cc1 (stereo not drawn),-268,-28,0.4,.,1.3,3.7*,-91
O=C(COc1ccccc1[N+](=O)[O-])N(Cc1cccc(Br)c1)C1CCS(=O)(=O)C1 (stereo not drawn),3,-5,.,.,1,0.97,.
Cc1ccccc1NC(=O)Cn1nc(C)n2cccc2c1=O,6,13,.,.,0.87,0.94,.
COc1cccc(C(CC(=O)Nc2cccc3ccccc23)NC(=O)c2ccccc2)c1 (stereo not drawn),-108,-4,1.4,-44,1,2.1*,-119
COC(=O)c1nc(-c2ccccc2)nc(-c2ccccc2)c1C(=O)OC,-5,1,.,.,0.99,1,.
O=C(Nc1ccncc1)Nc1cccc(C(F)(F)F)c1,-8,-3,.,.,1,1.1,.
COc1cccc(NC(=O)C2CCN(Cc3cnn(-c4ccccc4)c3-n3cccc3)CC2)c1,-180,0,4*,-299,1,2.8*,-101
Cc1ccc(NC(=S)NC(NC(=O)c2ccccc2C)C(Cl)(Cl)Cl)c(C)c1 (stereo not drawn),-212,-16,1,-5,1.2,3.1*,-211
O=C(CCCc1ccccc1)Nc1ccnn1C1CCN(Cc2ccccn2)CC1,-2,-18,.,.,1.2,1,.
COc1cc2cnc(-c3ccccc3F)cc2cc1OC,6,-8,.,.,1.1,0.94,.
Cn1cnnc1SCC(=O)Nc1sc2c(c1C(N)=O)CCC2,57*,14,1,1,0.86,0.43,54*
O=C(Nc1ccc(F)c(Cl)c1)C1CC(=O)n2c(nc3ccccc32)N1 (stereo not drawn),-182,-89,1.3,-30,1.9,2.8*,-142
CC(=O)Oc1cc(O)c2c(=O)c(OC(C)=O)c(-c3ccc(OC(C)=O)c(OC(C)=O)c3)oc2c1,43*,31,.,.,0.69,0.57,45*

# Screening results from PubChem BioAssay.
